Measurements taken from PubChem BioAssay.
Active and inactive are the calls of the source.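 The calls were made as follows, unless noted: active = viability at or below 30% in both replicate assays; inconclusive = viability at or below 30% in just one of the two assays; inactive = the rest.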

Tests used:
[1] = SK-BR-3 cell growth inhibitors, pilot screen, 24 h, human (AID 572;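 active = viability at or below 10% of carrier control in both of two separate runs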;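 also: compound exposure lasted between 18 and 24 h rather than exactly 24 h; 100% = carrier-treated control wells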); details: SK-BR-3 viability, CellTiter-Glo luminescence, at 10 µM, stronger effect = lower value
[2] = HUVEC growth inhibition – cell-based, human, primary screen (AID 575); details: HUVEC proliferation, CellTiter-Glo luminescence, 72 h; at 10 µM; stronger effect = lower value;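 also: 100% = median of untreated cell wells with 0.1% DMSO on each plate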
Procedure, shortened: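 Test system: primary human umbilical vein endothelial cells. Quantity: 1250 cells/well. Compound: single 10 µM dose, 0.1% DMSO, from 5x medium stock. Timing: 72 h treatment at 37 °C. Detection: ATP-based CellTiter-Glo luminescent read. Benchmarks: vehicle and MePR control wells. Format: 384-well plates coated with collagen.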

[3] = growth inhibitors of H69AR lung tumor, primary screen, human, duplicate replicates (AID 580;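 active = viability at or under a set limit in both replicates, limit being median viability minus 3 SD, cut at about 48% in these data, passing the limit was not always enough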;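 also: 100% = mean luminescence of untreated wells and 0% = no signal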); details: H69AR lung tumor cells viability, ATP luminescence, 72 h; at 10 µM; stronger effect = lower value
[4] = reversal of MRP1-mediated doxorubicin resistance, pilot screen, H69AR cells, doxorubicin co-treatment (AID 601;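 active = viability loss from added drug above about 55%, and viability with drug at most 40%, in both replicates, limit read from the data, passing the limit was not always enough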); details: CellTiter-Glo, 72 h, at 10 µM; for differential viability (reversal): stronger effect = higher value
[5] = 384-well plate pilot, post-Golgi transport modulator project, inhibition of yeast transport mutant growth (AID 636; in the data active = inhibition above about 31%); details: absorbance 615 nm, about 18 h, stronger effect = higher value
[6] = growth suppression of yeast trafficking mutant, preliminary HTS, modulators of trafficking downstream of Golgi apparatus project, 1536-format plate, OD 615 nm (AID 637; in the data active = inhibition above about 30%); details: yeast transport mutant growth, absorbance 615 nm, 18 h; stronger effect = higher value
[7] = H69AR cells + 2 uM doxorubicin, measured here: viability with 2 uM doxorubicin, stronger effect = lower value
[8] = H69AR cells, compound alone cytotoxicity

SMILES | viability [1] | viability [2] | viability [3] | differential viability (reversal) ([4]; H69AR cells + 2 uM doxorubicin) | viability [4, 7] [%] | viability [4, 8] [%] | inhibition [5] | inhibition [6]
O=c1[nH]c2cc3c(cc2cc1C(c1nnnn1C1CCCCC1)N1CCSCC1)OCCO3 (stereo not given) | 97% (inactive) | 93.1% (inactive) | 98.8% (inactive) | -1.53% (inactive) | 100 | 98.8 | -0.81% (inactive) | 1.45% (inactive)
N#Cc1c(N)oc(-c2cccs2)c1-c1cccs1 | 107% (inactive) | 107% (inactive) | 95% (inactive) | 1.77% (inactive) | 93.2 | 95 | -6.93% (inactive) | -3.82% (inactive)
Cc1cc(C(F)(F)F)c2c(C)nn(CCc3nn[nH]n3)c2n1 | 105% (inactive) | 91.4% (inactive) | 96.1% (inactive) | -1.98% (inactive) | 98.1 | 96.1 | 0.14% (inactive) | 12.2% (inactive)
Nc1nc2c(ncn2COCCO)c(=O)[nH]1 | 97% (inactive) | 86.9% (inactive) | 98.9% (inactive) | 3.38% (inactive) | 95.5 | 98.9 | 0.65% (inactive) | 3% (inactive)
Cc1nnc(C)c2c(C)n(Cc3ccc4c(c3)OCO4)c(C)c12 | 76% (inactive) | 91% (inactive) | 80.9% (inactive) | 6.03% (inactive) | 74.8 | 80.9 | -0.55% (inactive) | 24.5% (inactive)
CCn1cc(C(=O)O)c(=O)c2cc(F)c(N3CCNCC3)cc21 | 105% (inactive) | 91.1% (inactive) | 92.1% (inactive) | 3.17% (inactive) | 88.9 | 92.1 | -3.77% (inactive) | 7.83% (inactive)
Cc1cc(-c2ccccc2)nc(SCc2ccc(C(=O)O)o2)n1 | 121% (inactive) | 103% (inactive) | 97.5% (inactive) | 5.94% (inactive) | 91.6 | 97.5 | -5.6% (inactive) | 0.73% (inactive)
CC(C)(Oc1ccc(Cl)cc1)C(=O)NCc1ccncc1 | 111% (inactive) | 105% (inactive) | 94.2% (inactive) | 5.47% (inactive) | 88.7 | 94.2 | -6.89% (inactive) | -12.2% (inactive)
CCC1(C)Cc2c(sc3nc(SCC(=O)O)[nH]c(=O)c23)CO1 (stereo not given) | 111% (inactive) | 107% (inactive) | 94.1% (inactive) | 14.5% (inactive) | 79.6 | 94.1 | -1.6% (inactive) | -10% (inactive)
O=C(NCc1ccccc1)C1CCCN(S(=O)(=O)c2cccnc2)C1 (stereo not given) | 92% (inactive) | 95.5% (inactive) | 99% (inactive) | 6.21% (inactive) | 92.8 | 99 | -4.66% (inactive) | -3.81% (inactive)
COc1cccc(NC(=O)C2CCCN2C(=O)Nc2cccc(F)c2)c1 (stereo not given) | 96% (inactive) | 103% (inactive) | 103% (inactive) | 8.87% (inactive) | 94 | 103 | -3.7% (inactive) | -3.06% (inactive)
c1cnc(NCCNc2ncccn2)nc1 | 98% (inactive) | 112% (inactive) | 99.8% (inactive) | 10.7% (inactive) | 89 | 99.8 | -8.4% (inactive) | -3.82% (inactive)
Cc1cc(C)nc(SCCS(=O)Cc2ccc(Cl)cc2)n1 (stereo not given) | 102% (inactive) | 99.4% (inactive) | 96.2% (inactive) | 4.69% (inactive) | 91.5 | 96.2 | -2.34% (inactive) | -3.11% (inactive)
Cc1cccc(NC(=O)CSc2nnc(-c3ccccc3C)o2)c1 | 87% (inactive) | 107% (inactive) | 75.4% (inactive) | 3.35% (inactive) | 72 | 75.4 | -5.95% (inactive) | -7.27% (inactive)
CCOCCCn1c(=NC(C)=O)c(C(=O)OCC)cc2c(=O)n3ccccc3nc21 | 82% (inactive) | 108% (inactive) | 90.5% (inactive) | 43.1% (inactive) | 47.4 | 90.5 | -0.68% (inactive) | 2% (inactive)
CN(C)CC(C(=O)c1ccccc1)c1ccccc1 (stereo not given) | 30.5% | 53.4% (inactive) | 1.17% (active) | -0.515% (inactive) | 1.68 | 1.17 | 2.95% (inactive) | -4.33% (inactive)
Nc1cc(N)nc(SCc2ccccc2)n1 | 94% (inactive) | 90.8% (inactive) | 85.6% (inactive) | -6.86% (inactive) | 92.4 | 85.6 | -0.68% (inactive) | 9.27% (inactive)
CCOC(=O)C1CCN(C(=O)COc2ccc(S(=O)(=O)NC(C)C)cc2Cl)CC1 | 99.5% (inactive) | 100% (inactive) | 90.4% (inactive) | -15.3% (inactive) | 106 | 90.4 | 0.66% (inactive) | 24.5% (inactive)
CCC1(C(=O)OC)NC(c2cccc(F)c2)C2C(=O)N(C)C(=O)C21 (stereo not given) | 91% (inactive) | 96.1% (inactive) | 88.3% (inactive) | -1.59% (inactive) | 89.8 | 88.3 | -6.08% (inactive) | 0.73% (inactive)

SMILES | viability [1] | viability [2] | viability [3] | differential viability (reversal) ([4]; H69AR cells + 2 uM doxorubicin) | viability [4, 7] [%] | viability [4, 8] [%] | inhibition [5] | inhibition [6]
Cc1cccc(NC(=O)CCCCCN2C(=O)c3ccccc3C2=O)n1 | 92% (inactive) | 105% (inactive) | 105% (inactive) | 2.47% (inactive) | 102 | 105 | -7.12% (inactive) | 5.45% (inactive)
Cn1c(=O)c2c(nc(SCC(=O)N3CCCc4ccccc43)n2C)n(C)c1=O | 94% (inactive) | 107% (inactive) | 102% (inactive) | 7.81% (inactive) | 93.9 | 102 | 1.22% (inactive) | -2.73% (inactive)
Cc1ccc2c(c1)CCCN2C(=O)c1ccc2c(c1)OCO2 | 48% (inactive) | 108% (inactive) | 101% (inactive) | -8.85% (inactive) | 110 | 101 | -8.63% (inactive) | -6.18% (inactive)
CN(C(=O)C1CCOC1)c1nnc(-c2cccnc2)s1 (stereo not given) | 92% (inactive) | 101% (inactive) | 88.5% (inactive) | 4.19% (inactive) | 84.3 | 88.5 | -1.23% (inactive) | 19.4% (inactive)
Cc1c(C)n(C(=O)CN2CCN(c3ccccn3)CC2)c2ccccc12 | 102% (inactive) | 81.2% (inactive) | 81.7% (inactive) | -0.845% (inactive) | 82.5 | 81.7 | -5.2% (inactive) | -2.73% (inactive)
CN1CCN(CCCN2c3ccccc3Sc3ccc(Cl)cc32)CC1 | 25% | 3.48% (active) |  | -15.4% (inactive) | 58.6 | 43.1 |  | 
COCCCNC(=O)CCn1c(=O)c2ccccc2n(CC(=O)Nc2ccc(C)cc2C)c1=O | 101% (inactive) | 106% (inactive) | 87.1% (inactive) | 7.22% (inactive) | 79.9 | 87.1 | 1.3% (inactive) | -5.41% (inactive)
Cc1csc(NC(=O)c2ccccc2C(=O)O)n1 | 103% (inactive) | 108% (inactive) | 95.3% (inactive) | -0.43% (inactive) | 95.8 | 95.3 | -2.27% (inactive) | 1.27% (inactive)
CC(C)(C)OC(=O)N1CC=C2C(C#N)=C(N)C(C#N)(C#N)C(c3cccs3)C2C1 (stereo not given) | 65% (inactive) | 53.9% (inactive) |  | -5.04% (inactive) | 57.8 | 52.8 | -1.92% (inactive) | -0.16% (inactive)
O=C(C1CCCCC1)N1CCC(c2nc3c(nnn3Cc3ccccc3Cl)c(=O)[nH]2)CC1 | 90% (inactive) | 83.6% (inactive) | 73.9% (inactive) |  |  |  | -3.24% (inactive) | -9.27% (inactive)
O=C(CN1CCN(Cc2ccc3c(c2)OCO3)CC1)N1CCc2[nH]c3ccc(F)cc3c2C1 | 96% (inactive) | 58.8% (inactive) |  | -8.87% (inactive) | 61.4 | 52.5 | -2.13% (inactive) | -6% (inactive)
OCCN1CCN(CCCN2c3ccccc3Sc3ccc(C(F)(F)F)cc32)CC1 | 3% (active) | 2.4% (active) |  | -2.74% (inactive) | 3.77 | 1.03 |  | 
Cc1cc(CN2CCN(CCC#N)CC2)c(O)c(C2(C)CCCCC2)c1 | 106% (inactive) | 54.2% (inactive) |  | -12.2% (inactive) | 77.1 | 64.9 | 1.1% (inactive) | 39.4% (active)
Cc1ccc(C2=N/C(=C/N3CCOCC3)C(=O)O2)cc1 | 84% (inactive) | 82.5% (inactive) | 90.6% (inactive) | 13.1% (inactive) | 77.5 | 90.6 | -2.08% (inactive) | -7.21% (inactive)
Cc1sc2ncnc(Oc3ccc(-n4ccnc4)cc3)c2c1C | 88% (inactive) | 102% (inactive) | 87.2% (inactive) | -15.1% (inactive) | 102 | 87.2 | -8.77% (inactive) | 3.27% (inactive)
COc1ccc(CCNC(=O)CSCc2n[nH]c(=O)[nH]2)cc1OC | 110% (inactive) | 89.3% (inactive) | 88.5% (inactive) | -0.08% (inactive) | 88.6 | 88.5 | -10.7% (inactive) | 0% (inactive)
CCCc1[nH]nc2c1C(c1cn[nH]c1-c1ccc(F)cc1)C(C#N)=C(N)O2 (stereo not given) | 98.5% (inactive) | 48.3% (inactive) |  | -8.32% (inactive) | 53.7 | 45.4 | -2.21% (inactive) | 2.95% (inactive)
COc1ccccc1NC(=O)N(Cc1ccco1)Cc1cc2c(C)ccc(C)c2[nH]c1=O | 70% (inactive) | 71.1% (inactive) |  | -28.8% (inactive) | 50.9 | 22.1 | -2.88% (inactive) | -2.55% (inactive)
COc1ccc(CN(Cc2cc3cc4c(cc3[nH]c2=O)OCO4)C(=O)NC2CCCCC2)cc1 | 85% (inactive) | 63.9% (inactive) | 96.9% (inactive) | 0.835% (inactive) | 96 | 96.9 | 1.22% (inactive) | -1.27% (inactive)
